Data set [1] deals with U-87 MG. Kind of data set: Antitumor activity against human U87 cells xenografted in NCR nude mouse assessed as reduction in tumor size at 20 mg/kg, ip administered thrice weekly for 14 days by vernier caliper method. In kind it is functional, organism-based. As to conditions: U-87MG ATCC, time 14.0 day. In a few lines: (§1)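 Male NCRNU nude mice, 5–6 weeks, 5 × 10^6 U87 cells in PBS injected subcutaneously into left and right flank (n = 4 mice, 8 tumors per group). Dosing began near 50 mm3: 20 mg/kg in PBS IP or oral, three times weekly for 14 days, vehicle DMSO. Calipers three times weekly, V = 2/3·d1·d2²; tumors weighed after CO2 euthanasia.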
In general terms: In xenograft studies the graft and the host belong to different species.

For data set [2], the target named is Heat shock protein beta-1 (Homo sapiens) (UniProt P04792). Kind of data set: Inhibition of HSP27 in human T98G cells assessed as reduction in AR-V7 expression by Western blot analysis. In kind it is cell-based. As to conditions: dose 25-100 nM. In a few lines:
(§2)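 Cells were treated in six-well plates (with or without MG132 where stated), then lysed in RIPA with protease inhibitors. 50 μg protein was run on 10% SDS-PAGE and transferred to PVDF. Membranes were blocked in 5% milk/TBS-T, probed with AR or AR-V7 antibodies overnight at 4 °C, and detected by chemiluminescence. Densitometry was used; n = 3.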
A general note: Immunoblotting shows a protein as a band on a membrane.

The target is the same in data set [3]. In words: Inhibition of HSP27 in human T98G cells assessed as reduction in AR expression level at 100 nM incubated for 12 hrs by immunofluorescence analysis. Format: cell-based. The method in brief:
(§3)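 T98G cells on coverslips, 24 h after seeding, were treated 12 h with 100 nM, DHT 10 nM, or both. Cells were fixed in 4% paraformaldehyde, permeabilized with 0.1% Triton X-100 and blocked with 1% BSA. They were stained 1 h each with AR and HSP27 primary and fluorescent secondary antibodies, with DAPI for nuclei.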

Data set [4] addresses T1, Androgen receptor (Homo sapiens) (UniProt P10275).
T1 sequence (whole entry): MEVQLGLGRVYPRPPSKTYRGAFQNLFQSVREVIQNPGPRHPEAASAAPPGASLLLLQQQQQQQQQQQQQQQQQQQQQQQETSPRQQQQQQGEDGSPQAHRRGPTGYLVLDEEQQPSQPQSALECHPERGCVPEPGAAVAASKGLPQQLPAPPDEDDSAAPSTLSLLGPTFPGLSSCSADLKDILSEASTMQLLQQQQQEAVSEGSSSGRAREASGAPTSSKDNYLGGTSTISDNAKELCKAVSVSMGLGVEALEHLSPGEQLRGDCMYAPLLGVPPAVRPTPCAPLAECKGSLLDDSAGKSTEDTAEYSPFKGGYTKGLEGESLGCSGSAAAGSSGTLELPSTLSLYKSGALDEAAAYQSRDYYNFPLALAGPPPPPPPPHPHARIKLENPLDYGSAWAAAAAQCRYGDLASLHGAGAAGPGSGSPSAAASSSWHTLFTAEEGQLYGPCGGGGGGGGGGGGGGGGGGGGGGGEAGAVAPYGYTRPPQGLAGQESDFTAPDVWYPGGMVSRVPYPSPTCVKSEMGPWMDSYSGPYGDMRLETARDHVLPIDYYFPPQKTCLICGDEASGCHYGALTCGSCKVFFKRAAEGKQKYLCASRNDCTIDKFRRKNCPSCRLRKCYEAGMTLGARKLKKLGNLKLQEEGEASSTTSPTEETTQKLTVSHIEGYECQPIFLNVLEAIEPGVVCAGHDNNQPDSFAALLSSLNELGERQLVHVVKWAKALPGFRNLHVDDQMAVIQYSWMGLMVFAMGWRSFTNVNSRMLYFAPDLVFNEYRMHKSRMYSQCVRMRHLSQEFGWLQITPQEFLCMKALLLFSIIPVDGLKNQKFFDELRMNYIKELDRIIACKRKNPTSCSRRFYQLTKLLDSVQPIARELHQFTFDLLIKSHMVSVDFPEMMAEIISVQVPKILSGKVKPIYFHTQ
In words: Inhibition of AR transcriptional activity in human U87 cells assessed as reduction in AR mRNA expression at 25 nM incubated for 12 hrs by qRT-PCR analysis. Format: cell-based. The method in brief:
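T98G and U87 cells, 2 × 10^5 per well, adhered overnight and were treated at 25 nM for 12 h. RNA was extracted with RiboZol and DNase I-treated. AR, PSA and NKX3.1 were measured by real-time PCR, normalized to 18S by 2−ΔΔCt, three replicates per cDNA.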
(In general: In qPCR the cycle at which signal appears reflects the starting amount.)

The target in data set [5] is Heat shock protein beta-1 (Homo sapiens) (UniProt P04792). Kind of data set: Inhibition of HSP27 (unknown origin) chaperone activity assessed as increase in DTT-induced insulin aggregation at 10 uM incubated for 5 mins in presence of alpha-crystallin followed by addition of DTT and measured for 2 hrs for every 3 mins by microplate reader analysis. As to conditions: time 125.0 min. In a few lines: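 Insulin aggregation assay in PBS at 10 μM, 0.1% DMSO. Insulin stock 1 mg/mL with or without α-crystallin stock 5 mg/mL was preincubated 5 min at 37 °C. Aggregation was started with DTT (1 M stock). A400 was read every 3 min for 2 h; three independent experiments, each in triplicate.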

The target is the same in data set [6]. Kind of data set: Inhibition of HSP27 in human T98G cells assessed as AR accumulation in nucleus at 100 nM incubated for 12 hrs in presence of DHT by immunofluorescence analysis. Format: cell-based. In a few lines:
as §3

For the next data set, the system named is U-251. Kind of data set: Antiproliferative activity against human U-251 cells assessed as reduction in cell viability incubated for 48 hrs by MTT assay. Format: functional, cell-based. As to conditions: U-251, 48 h. In a few lines: (§4)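 MTT assay; 3000 cells/well in RPMI 1640 or DMEM with 10% FBS, seeded 24 h, then exposed 48 h to a range of concentrations in DMSO (final ≤0.1%); vehicle controls. MTT 1 mg/mL for 2 h at 37 °C, dye dissolved in DMSO, absorbance 570 nm; eight replicates; IC50 by nonlinear regression.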

Data set [7] concerns the target Heat shock protein beta-1 (Homo sapiens) (UniProt P04792). In words: Inhibition of HSP27 in human U87 cells assessed as reduction in AR expression level at 50 to 100 nM in presence of MG132 by Western blot analysis. As to conditions: dose 50-100 nM. Format: cell-based. The method in brief: as §2
For data set [8], the system named is U-87 MG. In words: Antiproliferative activity against human U87 cells assessed as reduction in cell viability incubated for 48 hrs by MTT assay. In kind it is functional, cell-based, U-87MG ATCC. The method in brief:
as §4

The target of data set [9] is Heat shock protein beta-1 (Homo sapiens) (UniProt P04792). In words: Inhibition of HSP27 in human U87 cells assessed as induction of AR degradation at 25 to 100 nM by Western blot analysis. In kind it is cell-based. As to conditions: dose 25-100 nM. The method in brief:
as §2

The target is the same in data set [10]. In words: Inhibition of HSP27 in human T98G cells assessed as downregulation of androgen receptor by Western blot analysis. In kind it is cell-based. As to conditions: dose 25-100 nM. In a few lines: as §2
Data set [11] relates to U-87 MG. Kind of data set: Antitumor activity against human U87 cells xenografted in nude mouse assessed as reduction in tumor size at 20 mg/kg, po administered thrice weekly for 14 days by vernier caliper method. In kind it is functional, organism-based. As to conditions: U-87MG ATCC, time 14.0 day. The method in brief: as §1
For data set [12], the target named is Heat shock protein beta-1 (Homo sapiens) (UniProt P04792). In words: Inhibition of HSP27 in human T98G cells assessed as induction of AR degradation at 25 to 100 nM by Western blot analysis. In kind it is cell-based. As to conditions: dose 25-100 nM. In a few lines: as §2
Data set [13] in a line: Toxicity in NCR nude mouse xenografted with human U87 cells assessed as change in body weight at 20 mg/kg, po administered thrice weekly for 14 days. In kind it is organism-based. As to conditions: in vivo, 336 h, time 14 day. In a few lines:
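Male NCRNU nude mice, 5–6 weeks old, were given 5 × 10^6 U87 cells in 100 μL sterile PBS, injected subcutaneously into the left and right flanks. Dosing was 20 mg/kg in PBS, three times weekly for 14 days, with a DMSO vehicle group. Body weight was recorded three times weekly. Results are mean ± SD, n = 4 mice per group.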

Activity calls are given as the source filed them. The rule behind the calls is not given here.

Heat shock protein beta-1 (Homo sapiens), sequence (P04792 whole entry): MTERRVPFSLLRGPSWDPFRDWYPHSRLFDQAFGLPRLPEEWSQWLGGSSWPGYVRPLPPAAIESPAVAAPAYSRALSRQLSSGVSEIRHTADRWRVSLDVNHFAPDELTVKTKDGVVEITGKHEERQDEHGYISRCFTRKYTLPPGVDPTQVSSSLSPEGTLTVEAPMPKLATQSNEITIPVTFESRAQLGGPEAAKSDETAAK

What is called IC50 is the concentration at which inhibition is half-maximal. Regarding `COc1ccc(C(=O)Nc2ccc(NS(C)(=O)=O)c(OCc3cc(OC)ccc3OC)c2)cc1`, the outcome in the data set with U-87 MG [1] and with U-87 MG [11] was Active. For the same molecule, the inhibition result in [2] and in data set [10] was “Dose-dependent effect” throughout. Also, the inhibition result in [3], in [4], in data set [5], in data set [9] and in [12] was “Active” in each case. The inhibition result in data set [6] and in [7] was “inactive” in each case. In addition, the figures for the IC50 in the data set with U-251 and in the data set on U-87 MG [8] were 4 nM and 4.78 nM, respectively. The Activity entry in [13] was “Non-Toxic”.

The values are drawn from ChEMBL document CHEMBL4706680, “Small-Molecule HSP27 Inhibitor Abolishes Androgen Receptors in Glioblastoma” (J Med Chem, 2021).
